Screening data as filed in PubChem.
NPY-Y1 antag – blocks the human neuropeptide Y Y1 receptor. P25929. HEK293-CNG Y1 cells, membrane potential fluorescence; NPY at EC95, then isoproterenol. inhibition, % at 3.6 µM. 200,000 tested, 1% active;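 active = inhibition above the campaign mean inhibition of all tested compounds plus 3 SD, cut at about 20% in these data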
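Benchmarks – high control isoproterenol alone, low control NPY with isoproterenol · Material – HEK293 Y1/CNG channel cell line · Times – dye 3 h, compound 60 min room temperature, stimulation 45 min · Probe or stimulus – NPY (25 nM), isoproterenol (1 µM), Ro 20-1724 (25 µM) · Evaluation – % inhibition of NPY effect · Signal – fluorescence, membrane potential probe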
NPY2 pot ag – potentiators or agonists of human neuropeptide Y receptor Y2 | 220,000 tested, 0.45% active | AID 1359 | cells expressing NPY-Y2, potentiator/agonist read-out | activation, % at 3.6 µM | P49146; in the data active = activation above about 27%;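 note: cells stimulated with NPY near EC25 plus isoproterenol at EC100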
Furin inhibitor – inhibitors of human furin | inhibition, % at 20 µM or 30 µM | P09958 | purified furin, fluorogenic substrate cleavage | 220,000 tested, 0.061% active; in the data active = inhibition above about 25%
Target sequence (P09958 108-714 limits assumed): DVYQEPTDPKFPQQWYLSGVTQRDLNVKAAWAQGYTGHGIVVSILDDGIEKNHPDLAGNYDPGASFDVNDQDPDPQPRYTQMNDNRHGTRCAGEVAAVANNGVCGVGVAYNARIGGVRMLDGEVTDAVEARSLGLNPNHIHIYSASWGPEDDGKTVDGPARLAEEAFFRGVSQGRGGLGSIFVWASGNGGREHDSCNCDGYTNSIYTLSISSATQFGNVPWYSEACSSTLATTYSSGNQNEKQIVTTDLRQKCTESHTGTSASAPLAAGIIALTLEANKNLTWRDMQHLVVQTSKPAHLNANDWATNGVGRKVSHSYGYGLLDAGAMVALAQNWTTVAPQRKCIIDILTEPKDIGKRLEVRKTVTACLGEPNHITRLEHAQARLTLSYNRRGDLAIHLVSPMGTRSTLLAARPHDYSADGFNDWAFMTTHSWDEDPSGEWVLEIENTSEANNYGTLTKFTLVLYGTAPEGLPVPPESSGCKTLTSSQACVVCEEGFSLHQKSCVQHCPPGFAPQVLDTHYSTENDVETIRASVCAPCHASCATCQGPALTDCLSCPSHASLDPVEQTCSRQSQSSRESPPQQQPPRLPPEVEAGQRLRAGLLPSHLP
NPY1 pot ag – potentiators or agonists of human neuropeptide Y receptor Y1. P25929. NPY-Y1 expressing cells, potentiator/agonist activation. activation, % at 3.6 µM. 220,000 tested, 0.37% active; in the data active = activation above about 33%, passing the limit was not always enough;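 note: cells stimulated with NPY at EC10 then isoproterenol at EC100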
KCC2 mod – KCC2 (human) Cl- transport modulation; KCC2 cells, thallium flux FluoZin-2 fluorescence; AID 1456; B-score of Tl+ flux slope (higher = more flux/activation; lower = inhibition) at 10 µM; Q9H2X9; 190,000 tested, 2.2% active;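 active = thallium flux slope and its plate-corrected score both differing from the plate sample mean at a set confidence after two filtering rounds, in either direction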;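 note: slope of fluorescence scaled to starting intensity during 10 to 20 s after thallium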
NPY Y2 blocker – blocks the human neuropeptide Y Y2 receptor; inhibition, % at 2.7 µM; AID 793; NPY-Y2 expressing cells, antagonist mode; 140,000 tested, 0.99% active; in the data active = inhibition above about 17%
Of the large screens only hits and unclear results are named; the others gave an inactive call. Most compounds without a hit are left out; they make up all but 3.7% or so of the library.

O=c1[nH]c2ccc(Cl)cc2c(=O)n1Cc1ccco1	none
COn1c(SCc2cccc(Cl)c2)nc2ccccc2c1=O	NPY-Y1 antag 21.9, NPY Y2 blocker 17.3
CCCCNC(=O)c1onc(CSc2ccc(F)cc2)c1C(=O)NCCCC	none (no result: NPY-Y1 antag, NPY2 pot ag, NPY1 pot ag, NPY Y2 blocker)
C/C(=N\NC(=O)C1CC1)c1ccccc1O	none (no result: NPY Y2 blocker)
COC(=O)c1c(NC(=O)c2c(-c3ccccc3Cl)noc2C)sc2c1CCC2	NPY-Y1 antag 37, NPY Y2 blocker 23
CCOC(=O)C1=NN(C(=O)c2ccccc2)C(O)(c2ccc(C)cc2)C1 (configuration not stated)	KCC2 mod 52
COc1ccc(C(=O)CC(=O)C(=O)NCCc2cccc(C)c2)cc1	KCC2 mod 8.3
c1cc2c3c(cccc3c1)NC1(CCC3(CC1)Nc1cccc4cccc(c14)N3)N2	NPY2 pot ag 56, NPY1 pot ag 60 (no result: NPY-Y1 antag, NPY Y2 blocker)
CC(=O)c1cccc(NC(=S)NC(=O)c2cccc(Cl)c2)c1	KCC2 mod 15.6
COc1ccc(Cc2nc(C(=O)Nc3ccc(Cl)cc3)cs2)cc1	NPY-Y1 antag 24, NPY Y2 blocker 19 (no result: KCC2 mod)
CN(C)NC(=S)NC1CC2CCC1C2 (configuration not stated)	none (no result: NPY-Y1 antag, NPY Y2 blocker)
CCOc1ccc(OCc2ccc(C(=O)Nc3cccnc3)o2)cc1	none
CCN1CCN(CC(O)COc2ccc3c(c2)CCC3)CC1 (configuration not stated)	none
O=C(CCc1ccc(S(=O)(=O)N2CCOCC2)cc1)OCc1nc2ccccc2s1	none (no result: KCC2 mod)
CC1CCC(C(C)C)C(OC(=O)Cn2c(-c3ccc(F)cc3)[n+](C)c3ccccc32)C1 (configuration not stated)	NPY-Y1 antag 61.5, NPY Y2 blocker 46.2
COc1ccc(N=Nc2nc3cc(Br)c(Br)cc3n2C)c(OC)c1	none
O=C(O)C1CC=CCC1C(=O)NC1CCCCC1 (configuration not stated)	none (no result: NPY Y2 blocker)
CC(C)NCC(O)COc1ccc2c(c1)CCC2 (configuration not stated)	NPY2 pot ag 96, NPY1 pot ag 105
O=C1c2ccccc2NC(c2ccc(-c3ccc(Br)cc3)o2)N1O (configuration not stated)	KCC2 mod 8.61
O=C(NC(=S)Nc1ccc(N2CCOCC2)cc1)c1cccc(Cl)c1	KCC2 mod 6.93
Cc1ccc(-c2csc(NC(=O)CSc3nc(C)cc(=O)[nH]3)n2)cc1	KCC2 mod -4.25
Cc1ccc(Cn2nnc3c(=O)[nH]c(C4CCN(S(=O)(=O)c5cc(C)ccc5C)CC4)nc32)cc1	none
COC(=O)C(C)N(C(=O)c1cccc2ccccc12)c1c(C)cccc1C (configuration not stated)	KCC2 mod -3.72
Cc1cccc(C(=O)NC(=S)NNC(=O)c2ccccc2Cl)c1	KCC2 mod 40
Cc1ccc(-c2n[nH]c(=S)n2/N=C/c2c(C)nn(-c3ccccc3)c2C)cc1	none
c1ccc2c(c1)oc1c(NCc3ccc4c(c3)OCO4)ncnc12	KCC2 mod -5.1, NPY Y2 blocker 17.8
CCCCn1c(SC(C)C(N)=O)nc2cc(C(=O)OC)ccc2c1=O (configuration not stated)	KCC2 mod 9.75
CCSc1ccccc1C(=O)Nc1nncs1	Furin inhibitor 27
Clc1ccccc1-c1ccc(CN2CCN(c3ccccc3)CC2)o1	NPY-Y1 antag 23, NPY Y2 blocker 28
O=S(=O)(Nc1nc(CN2CCOCC2)nc2sc3c(c12)CCCC3)c1cc(F)ccc1F	none (no result: KCC2 mod)
C/C(=N\NC(=S)Nc1ccc(F)cc1)c1ccc2c(c1)OCCO2	KCC2 mod 48
O=C1OC2(CCCCC2)OC(=O)C1=CNc1nc2ccccc2s1	KCC2 mod 3.7
CCOC(=O)C1CCCN(C(=O)c2cccc([N+](=O)[O-])c2C)C1 (configuration not stated)	none (no result: NPY Y2 blocker)
Cc1cc(C)c2c(CC(=O)O)coc2c1	NPY-Y1 antag 24
Nc1c(C(=O)NCCN2CCOCC2)c2nc3ccccc3nc2n1CCc1ccccc1F	none (no result: KCC2 mod)
CC(C)NCC(O)COc1ccc(Br)cc1 (configuration not stated)	NPY2 pot ag 54, NPY1 pot ag 75 (no result: NPY Y2 blocker)
Cc1cc(Cl)nc(-n2nc(C)cc2C)n1	none (no result: NPY-Y1 antag, NPY Y2 blocker)
O=c1nccc(SCc2ccc(Cl)cc2Cl)[nH]1	none (no result: NPY-Y1 antag, NPY Y2 blocker)
